For data set [1], the target named is T1, recombinant human CES1 (Homo sapiens, UniProt P23141).
T1 sequence (P23141 18-567): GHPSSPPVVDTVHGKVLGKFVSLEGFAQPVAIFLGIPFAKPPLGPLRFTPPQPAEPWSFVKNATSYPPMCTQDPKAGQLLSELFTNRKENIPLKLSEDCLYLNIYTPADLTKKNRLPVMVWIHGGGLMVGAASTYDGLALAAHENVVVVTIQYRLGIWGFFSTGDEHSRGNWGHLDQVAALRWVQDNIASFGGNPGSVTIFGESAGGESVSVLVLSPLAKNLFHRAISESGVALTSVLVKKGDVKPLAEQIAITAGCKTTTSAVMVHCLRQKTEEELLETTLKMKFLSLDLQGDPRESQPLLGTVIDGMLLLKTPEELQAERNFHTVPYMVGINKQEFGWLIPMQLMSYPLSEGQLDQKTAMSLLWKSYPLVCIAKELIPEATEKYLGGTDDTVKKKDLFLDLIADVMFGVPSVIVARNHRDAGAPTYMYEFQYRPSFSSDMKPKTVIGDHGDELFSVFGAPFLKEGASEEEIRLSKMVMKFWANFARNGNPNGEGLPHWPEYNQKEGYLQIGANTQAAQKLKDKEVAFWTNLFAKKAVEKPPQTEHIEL
Briefly: Off-target test: 2AG hydrolysis by recombinant human CES1 with NAM. The class given is biochemical. The following applies: NAM 50 μM, 2AG 25 μM, 10 min pre-incubation.

The target of data set [2] is T1, recombinant human CES1. Briefly: Hydrolysis of 2AG and PG-Gs by recombinant CES1. Type of data set: biochemical. The following applies: for Km / kcat: human CES1, average ± SE of 2-4 independent experiments.
Another data set deals with T2, recombinant human CES2 (Homo sapiens, UniProt O00748).
T2 sequence (O00748 27-559): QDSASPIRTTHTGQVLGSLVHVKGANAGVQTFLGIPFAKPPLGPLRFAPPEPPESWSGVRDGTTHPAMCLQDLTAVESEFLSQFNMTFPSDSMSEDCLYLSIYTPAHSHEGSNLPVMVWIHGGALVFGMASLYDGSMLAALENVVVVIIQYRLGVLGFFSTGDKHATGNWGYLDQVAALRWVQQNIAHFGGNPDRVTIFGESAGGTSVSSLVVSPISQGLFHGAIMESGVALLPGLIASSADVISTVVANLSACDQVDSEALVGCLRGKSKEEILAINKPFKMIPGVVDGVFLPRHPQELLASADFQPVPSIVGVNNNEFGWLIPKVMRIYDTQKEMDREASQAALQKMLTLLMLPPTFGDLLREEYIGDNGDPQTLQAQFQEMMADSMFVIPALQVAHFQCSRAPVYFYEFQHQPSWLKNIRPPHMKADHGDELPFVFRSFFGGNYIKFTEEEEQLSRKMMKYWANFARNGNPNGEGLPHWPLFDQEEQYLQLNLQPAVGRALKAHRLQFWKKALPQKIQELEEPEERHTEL
Briefly: Hydrolysis of 2AG and PG-Gs by recombinant CES2. The following applies: for Km / kcat: human CES2, average ± SE of 2-4 independent experiments. The class given is biochemical.

Data set [3] has as its target T3, recombinant human MAGL (Homo sapiens, UniProt Q99685).
T3 sequence (Q99685 1-303): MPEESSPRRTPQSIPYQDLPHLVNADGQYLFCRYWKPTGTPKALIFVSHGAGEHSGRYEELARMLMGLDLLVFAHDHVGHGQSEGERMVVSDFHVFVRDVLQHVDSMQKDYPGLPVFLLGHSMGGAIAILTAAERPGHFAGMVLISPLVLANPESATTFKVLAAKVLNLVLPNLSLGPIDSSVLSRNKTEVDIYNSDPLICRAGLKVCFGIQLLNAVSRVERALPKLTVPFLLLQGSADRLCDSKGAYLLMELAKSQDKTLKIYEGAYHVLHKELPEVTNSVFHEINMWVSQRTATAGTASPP
The class given is biochemical. The following applies: substrate 25 μM, 15 min, recombinant human enzymes. A digest of the protocol:
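Purified recombinant human enzymes were compared; CES1 was expressed in baculovirus-infected Spodoptera frugiperda cells.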

Data set [4] concerns CES1-depleted THP1 monocyte lysates. Briefly: PG-G and 2AG hydrolysis by CES1-immunodepleted THP1 monocyte lysates. The following applies: 25 μM PG-G or 10 μM 2AG, 30 min; versus preimmune IgG control. Type of data set: biochemical, human. A digest of the protocol: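 THP1 monocyte lysate was solubilised in 50 mM Tris-HCl (pH 7.4) with 0.5% w/v Brij (1 h, 4°C). It was then incubated overnight with anti-CES1 or preimmune IgG plus protein A-agarose, and depletion was checked by western blot. Substrate (25 μM PG-G or 10 μM 2AG) in the same buffer was preheated 5 min at 37°C, then started with 10-30 μg supernatant lysate; 2AG ran 30 min. Reactions were run in duplicate or triplicate across ≥2 IP experiments, compared by Student's t-test.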

Data set [5] deals with T4, native CES1 in THP1 lysates (Homo sapiens, UniProt P23141).
T4 sequence (P23141 18-567): T1 sequence (P23141 18-567)
Briefly: Activity-based protein profiling with FP-biotin in THP1 lysate: CES1. Type of data set: biochemical. In outline:
(§1)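 THP1 monocyte lysate (1 mg/ml protein in 50 mM Tris-HCl, pH 7.4) was labelled with 2 μM FP-biotin for 1 h at room temperature. Irreversible inhibitors were preincubated for 30 min (37°C) before the probe. For the reversible inhibitor, lysate received inhibitor, then 0.2 μM FP-biotin for 7.5 min, short of full labelling. Reactions were stopped in reducing SDS loading buffer (95°C, 5 min), run on SDS-PAGE and blotted with avidin-HRP.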

The test system of data set [6] is 31-32kDa enzyme in THP1 lysates. Briefly: Activity-based protein profiling with FP-biotin in THP1 lysate: 31-32kDa enzyme. The class given is biochemical, human. A digest of the protocol:
as §1

In data set [7] the target is T1, recombinant human CES1. Briefly: Recombinant human CES1 activity using pNPV as substrate. Type of data set: biochemical. The following applies: data not shown.
Data set [8] concerns lipid glyceryl ester hydrolase activities of THP1 monocyte lysates.
Data set [9] addresses T3, recombinant human MAGL. Briefly: Off-target test: 2AG hydrolysis by recombinant human MAGL with S-3030. The class given is biochemical. The following applies: S-3030 50 μM, 2AG 25 μM, 10 min pre-incubation.
For the next data set, the system named is THP1 macrophages. Briefly: In situ formation of PG-Gs by LPS-primed THP1 macrophages given exogenous 2AG. Type of data set: cell-based, human. The following applies: indomethacin 3 μM added along with CPO prior to 2AG.
Substrate in data set [10]: CCCCC/C=C\C/C=C\C/C=C\C/C=C\CCCC(=O)OC(CO)CO
Briefly: Hydrolysis of 2AG and PG-Gs by recombinant CES2. The following applies: other: human CES2; average ± SE of 2-4 independent experiments; pH 7.4; 37.0 °C. The class given is biochemical.

Substrate in data set [11]: CCCCC/C=C\C/C=C\C/C=C\C/C=C\CCCC(=O)OC(CO)CO
Briefly: Hydrolysis of 2AG and PG-Gs by recombinant CES1. The class given is biochemical. The following applies: other: human CES1; average ± SE of 2-4 independent experiments; pH 7.4; 37.0 °C.

Setting [12] is: maximal inhibition using 100 μM S-3030.

“And” between values parts separate entries of the source, which are not always exact repeats. Equal values may be shown once. “Also recorded” adds a separate entry of the source.

Turning to `CCCCC/C=C\C/C=C\C/C=C\C/C=C\CCCC(=O)N1C(=O)C=CC1=O` [NAM, N-arachidonoyl maleimide], the “inhibition of recombinant CES1 activity toward 2AG” value at recombinant human CES1 [1] is listed as “inhibits”.
For “prostaglandin F2α glyceryl ester [PGF2α-G]”, at recombinant human CES1 [2], the Km stood at 93 ± 43 µM and the kcat was 29 ± 3.5^a,b min^−1. At recombinant human CES2, the “hydrolysis relative to PGE2-G using CES2 (judged by kcat/Km)” value is listed as 6.5 fold, the Km is 35 ± 4.1 µM and the kcat is reported as 49 ± 5.4^a min^−1. Moreover, the “hydrolysis by CES2 relative to CES1” value at recombinant human CES2 (Table 1) is “three times faster”. Moreover, the “hydrolysis rate by MAGL relative to CES1” value on recombinant human MAGL [3] was 4 fold. Further, the “reduction of hydrolysis activity of CES1-depleted lysate” value (from here on “reduction … of CES1-depleted lysate”) in [4] is listed as 50%.
As to `O=C(Oc1ccc([N+](=O)[O-])cc1)N1CCC(C(O)(c2ccc3c(c2)OCO3)c2ccc3c(c2)OCO3)CC1` [JZL184], in [5] (JZL184 as low as 0.1 μM), the “inhibition of CES1 in THP1 cell lysate (FP-biotin activity blot)” value was “completely inhibit”. The “inhibition of the 31-32kDa enzyme (FP-biotin activity probe)” value in data set [6] (concentrations as high as 100 μM, 30 min) is “not inhibited”. Moreover, the “inhibition of recombinant human CES1 activity using pNPV as substrate” value on recombinant human CES1 [7] was “potently inhibit”. Also, the “reduction of PGF2α-G hydrolytic activity in THP1 monocyte lysate” value in data set [8] (maximal reduction by JZL184) came out at 80%.
As for `O=C1C(=O)c2sccc2-c2ccsc21` [S-3030, thieno[3,2-e][1]benzothiophene-4,5-dione], the IC50 in data set [5] is ~23 µM. Moreover, the “inhibition of the 31-32kDa enzyme (FP-biotin band intensity)” value in [6] (S-3030 0-100 μM, FP-biotin 0.2 μM, 7.5 min) is listed as “not reduced”. Further, at recombinant human MAGL [9], the “inhibition of recombinant human MAGL activity” value was “did not inhibit; also recorded: does not inhibit”. For the same molecule, in data set [8] (setting [12]), the “inhibition of 2AG hydrolysis in THP1 monocyte lysate” value was 55% and 50%; the “inhibition of PGE2-G hydrolysis in THP1 monocyte lysate” value is 97% and > 95%; the “inhibition of PGF2α-G hydrolysis in THP1 monocyte lysate” value is given as 80%.
As for “prostaglandin E2 glyceryl ester [PGE2-G]”, the Km at recombinant human CES1 [2] was determined as 250 ± 60 µM; at recombinant human CES2 it was 705 ± 380 µM. The kcat at recombinant human CES1 [2] is 90 ± 16^b min^−1; on recombinant human CES2 it was 150 ± 81 min⁻¹. Besides, on recombinant human MAGL [3], the “hydrolysis rate by MAGL relative to CES1” value came out at 2 fold. Besides, in [4], the “reduction … of CES1-depleted lysate” value is given as 80%.
Consider `CN(Cc1cccc(-c2ccncc2)c1)C(=O)Oc1ccc(-c2ccc(C(N)=O)cc2)cc1` [WWL70], for which, in [8] (specific ABHD6 inhibitor), the “inhibition of 2AG hydrolytic activity in THP1 cell lysate” value is given as “did not inhibit; also recorded: does not inhibit”.
With `COc1ccc2c(c1)c(CC(=O)O)c(C)n2C(=O)c1ccc(Cl)cc1` [indomethacin], the “formation of PG-Gs by THP1 macrophages” value with THP1 macrophages is on record as “blocked formation of PG-Gs”.
For `CCCCC/C=C\C/C=C\C/C=C\C/C=C\CCCC(=O)NCCO` [AEA, arachidonoyl ethanolamide], the “hydrolysis of AEA by recombinant CES1” value at recombinant human CES1 [2] (amide-containing substrate) is “neither enzyme could hydrolyze”. Further, the “hydrolysis of AEA by recombinant CES2” value on recombinant human CES2 (amide-containing substrate) was “neither enzyme could hydrolyze”.
Turning to `CCCCC/C=C\C/C=C\C/C=C\C/C=C\CCCC(=O)OC(CO)CO` [2AG, 2-arachidonoylglycerol], the kcat came to 59 min⁻¹ at recombinant human CES1 [2] and 43 min⁻¹ on recombinant human CES2. For the same molecule, the “reduction … of CES1-depleted lysate” value in [4] was 64%. The “control THP1 lysate hydrolysis activity” value in [8] (25 μM substrate, no inhibitor) is on record as 2.5 nmol product/min/mg protein.

B1: recombinant human CES2 (Homo sapiens) (protein)
chain: T2 sequence (O00748 27-559)
In the case of B1, in [10], the Km amounted to 46 ± 13 µM and the kcat was 0.717 ± 0.0667 s⁻¹.

B2: recombinant human CES1 (Homo sapiens) (protein)
chain: T1 sequence (P23141 18-567)
As for B2, in data set [11], the Km was 49 ± 11 µM and the kcat came out at 0.983 ± 0.0667 s⁻¹.

Broadly, the Km is the concentration of substrate that gives half-maximal velocity. Usually kcat stands for the number of substrate molecules converted per active site and unit of time at saturation. What is called IC50 is the concentration that inhibits the measured activity by half. A low value points to inhibition by little substance.
